By IC50 is commonly meant the point on the concentration scale where inhibition reaches its midpoint. Lower therefore signals greater potency. As a reminder, the inhibition is the relative decrease from the control value, in per cent. Read a low inhibition as a weak effect.

We go through 8 compounds from ChEMBL document CHEMBL1146795, “Synthesis and antiangiogenic activity of exo-olefinated deoxoartemisinin derivatives” (Bioorg Med Chem Lett, 2004).

Test [1] has as its system HUVEC. As to the kind of experiment: Antiangiogenic activity against HUVEC cells in HUVEC(Human Umbilical Vein Endothelial Cells) proliferation assay usingMTT colorimetric method. In kind it is functional, cell-based. An outline of the steps:
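HUVEC growth measured by MTT colorimetric read-out. IC50 taken from a nonlinear regression fit with r2 > 0.9.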

The nature of test [2]: Antiangiogenic activity against chorioallantoic membrane (CAM) assay at 10 ug/egg. Type of test: functional, tissue-based.
Test [3] deals with HUVEC. As to the kind of experiment: Antiangiogenic activity to suppress the growth factor induced tube formation byHUVEC on Matrigel was assessed at the concentration of 10 ug/mL. In kind it is functional. As to conditions: Homo sapiens.

Converted amounts (≈) assume the structure as drawn.

In the case of `C[C@@H]1CC[C@H]2[C@@H](C)/C(=C\Br)O[C@@H]3O[C@]4(C)CC[C@@H]1[C@]32OO4`, in the test with HUVEC [1], the 50% inhibitory concentration (IC50) was 4.8 µg/mL (≈ 13.4 µM). The inhibition in test [2] turned out to be 80%. In the test with HUVEC [3], this compound had an inhibition at 10 µg/mL of 25%.
The like results for `CCC/C(Br)=C1/O[C@@H]2OC3(C)CC[C@H]4[C@H](C)CC[C@@H]([C@H]1C)[C@@]24OO3` (single isomer, unassigned) were, in that order, 1.9 µg/mL (≈ 4.73 µM), 8% and 10%.
The corresponding values for `C[C@@H]1CC[C@H]2[C@@H](C)/C(=C\c3ccccc3)O[C@@H]3OC4(C)CC[C@@H]1[C@]32OO4` (single isomer, unassigned) are 1.9 µg/mL (≈ 5.33 µM), 10% and 10%.
The corresponding values for `CC(C)=C1O[C@@H]2OC3(C)CC[C@H]4[C@H](C)CC[C@@H]([C@H]1C)[C@@]24OO3` (single isomer, unassigned) are 2.3 µg/mL (≈ 7.46 µM), 29% and 13%.
In the test on HUVEC [1], `C[C@@H]1CC[C@H]2[C@@H](C)C(=Cc3ccccc3)O[C@@H]3OC4(C)CC[C@@H]1[C@]32OO4` (single isomer, unassigned) showed a concentration for half-maximal inhibition (IC50) of 2.3 µg/mL (≈ 6.45 µM). This compound also displayed an inhibition in test [2] of 5%. This compound also showed an inhibition at 10 µg/mL in the test on HUVEC [3] of 10%.
The like results for `C/C(Br)=C1/O[C@@H]2OC3(C)CC[C@H]4[C@H](C)CC[C@@H]([C@H]1C)[C@@]24OO3` (single isomer, unassigned) were, in that order, 25.4 µg/mL (≈ 68 µM), 43% and 32%.
The like results for `C/C(Br)=C1\O[C@@H]2OC3(C)CC[C@H]4[C@H](C)CC[C@@H]([C@H]1C)[C@@]24OO3` (single isomer, unassigned) were, in that order, 4.5 µg/mL (≈ 12.1 µM), 50% and 65%.
The corresponding values for `CCC/C(Br)=C1\O[C@@H]2OC3(C)CC[C@H]4[C@H](C)CC[C@@H]([C@H]1C)[C@@]24OO3` (single isomer, unassigned) are 1.5 µg/mL (≈ 3.74 µM), 57% and 39%.
